Screening data from PubChem.
The entries come from a sample that favours hits as a whole.
PKD1 inh: PKD1 (human) kinase inhibition. AID 797. Q15139. actives 0.056% (n = 200,000). PKD1 kinase fluorescence polarization assay. inhibition, % (concentration not given with the values)
L major viab: inhibitors of Leishmania major promastigote growth | Leishmania major promastigotes, resazurin fluorescence viability | inhibition, % at 10 µM | actives 9% (n = 200,000) | AID 1063;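 also: promastigotes grown with compound for 44 hours at 28 °C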
Avidin fluor: compound fluoresces at 488/530 nm on avidin beads. compound fluorescence 488/530 nm, flow cytometry; active compounds read high. fluorescence (KMESF) at 10 µM. actives 0.38% (n = 220,000). AID 1775; in the data active = fluorescence above about 47
GSH bead fluor: GSH bead compound fluorescence profile; GSH beads flow cytometry, compound fluorescence 488/530 nm; active compounds read high; fluorescence (KMESF) at 10 µM; actives 0.25% (n = 190,000); in the data active = fluorescence above about 89;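 also: glutathione beads carrying GST-tagged Bcl family fusion proteins plus one bare bead set; values are compound well signal with DMSO vehicle wells as background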
ABCG2 inh: blocks JC-1 efflux by human ABCG2 transporter. IgMXP3 cells, flow cytometry. actives 0.1% (n = 190,000). Q9UNQ0. inhibition, % at 6.6 µM. AID 1325;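 active = inhibition above 80%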;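 also: 0% = DMSO and 100% = nicardipine control wells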
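Test system: IgMXP3 cells (ABCG2) mixed with DDAO far-red-labelled CCRF-Adr cells (ABCB1). Reagent: JC-1 transporter substrate. Compound dosing: single test compound dose, 6.6 µM final. Times: 10 min compound exposure, 25 °C. Detection: flow cytometry of retained JC-1 fluorescence. Read-out basis: efflux inhibition in percent versus controls. Controls: nicardipine and DMSO wells.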
ABCB1 block: inhibitors of human ABCB1 transporter, ABCG2 counter-screen; P08183; inhibition, % at 6.6 µM; actives 0.067% (n = 190,000); CCRF-Adr cells, JC-1 efflux, flow cytometry; in the data active = inhibition above about 40%;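 also: 0% = vehicle and 100% = reference inhibitor; higher value means more JC-1 retained so stronger ABCB1 efflux block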
An asterisk follows results filed as active; . = no result given. Rule as the data show it, unless noted: active = inhibition above about 50%; inactive = the rest.

SMILES	PKD1 inh	L major viab	Avidin fluor	GSH bead fluor	ABCG2 inh	ABCB1 block
Cc1ccccc1CN(CC(=O)Nc1cccc([N+](=O)[O-])c1)S(=O)(=O)c1ccc(Cl)cc1	0	100*	14	8	61	7
O=C1c2ccccc2C(=O)N1CCCCSc1nc2ccccc2c(=O)n1CCCN1CCOCC1	5	33	9	12	12	9
COc1cc2nc(C3CCC3)nc(N3CCN(c4ccccc4OC)CC3)c2cc1OC	-8	58*	6	7	-3	2
S=C(NN=C1C2CC3CC(C2)CC1C3)Nc1ccccc1	-3	99*	12	11	1	0
Cc1cc2c3c(c1)C1(SCC(=O)N1c1ccc(F)cc1)C(=O)N3C(C)(C)CC2C (centres undefined)	1	61*	7	45	7	18
CCc1cc(C(=O)c2ccc(C)cc2)c(NC(=O)CCl)s1	-9	88*	12	11	2	0
CCCCCOC(=O)CSc1n[nH]c(=O)[nH]c1=O	4	-4	9	273*	0	0
O=C1/C(=C\c2cccnc2)SC(=S)N1C1CCS(=O)(=O)C1 (centres undefined)	-20	73*	13	35	21	1
Cc1ccc(C(c2nnnn2C2CCCCC2)N(C)C2CCCCC2)cc1 (centres undefined)	0	72*	7	4	1	0
COc1ccc(CCN(C)C(=O)CCc2nnc(-c3ccccc3)o2)cc1OC	-4	8	10	16	-5	-2
CC1CCCCN1CC(O)COCCC12CC3CC(CC(C3)C1)C2 (centres undefined)	-2	94*	8	15	-1	0
C=CCNC(=O)CN1C(=O)C2C3c4ccccc4C(c4ccccc43)C2C1=O (centres undefined)	2	12	9	11	0	0
COc1ccc(S(=O)(=O)N(C)CC(=O)N2CCN(Cc3ccccc3)CC2)cc1C	-2	17	19	52	3	1
Cc1ccc(/C=C/C(=O)c2cc(Br)ccc2OC(=O)c2ccco2)cc1	-11	87*	39	17	4	1
CC(=O)c1ccc(N2CCN(C(=O)Nc3ccc(Cl)cc3)CC2)cc1	1	14	6	21	18	1
CC1(C)CC(=O)C(=C2SCCCS2)C(=O)C1	-10	-8	14	156*	3	2
COc1ccnc(Oc2ccccc2)c1C(N)=O	2	-3	3	10	6	0
CCCCC[n+]1cccc2c3ccccc3ccc21	-2	100*	12	9	-1	0
O=C(CCCn1c(=O)[nH]c2cc(Cl)ccc2c1=O)NCC1CCCO1 (centres undefined)	9	15	33	22	3	0
N#C/C(=C\c1ccncc1)c1nc2ccccc2[nH]1	-5	59*	11	11	5	0
Nc1nonc1-n1nnc(C(=O)N/N=C/c2ccccc2Cl)c1COc1ccc(F)cc1	.	.	8	.	.	.
CCc1cc2c(=O)c(-c3cnn(-c4ccccc4)c3)c(C(F)(F)F)oc2c(CN(C)C)c1O	-3	2	6	11	3	0
FC(F)(F)c1cc(-c2cccs2)nc2nc(N3CCOCC3)sc12	0	0	28	17	3	0
CCOc1cc(C=O)cc(Br)c1OCC(=O)NCCc1ccccc1	9	46	6	20	21	2
N#CC(C(=O)Nc1cccc(Cl)c1)=C1Nc2ccccc2N1	-10	-1	34	17	3	0
SMILES	PKD1 inh	L major viab	Avidin fluor	GSH bead fluor	ABCG2 inh	ABCB1 block
C=CCn1c(=O)c2c3c(sc2n2c(Nc4ccc(C(=O)OCC)cc4)nnc12)CCCC3	-1	94*	6	5	5	3
CCCCN(C)S(=O)(=O)c1ccc(C(=O)Nc2nnc(-c3ccco3)o2)cc1	-7	96*	5	20	0	-1
CC(C)OC(=O)/C(=C\c1cccc2ccccc12)NC(=O)c1ccccc1	-10	91*	6	10	-3	0
Cc1ccc2cccc(S(=O)(=O)Nc3ccc4c(c3)OCO4)c2n1	-3	96*	15	36	1	0
CCOC(=O)c1oc2ccc(CNC3CCCCC3)c(Cl)c2c1C	-4	96*	7	18	2	1
O=C(CN1CCN(Cc2ccccc2)CC1)N=Nc1c(O)[nH]c2ccccc12	8	96*	6	17	4	1
COc1cc([N+](=O)[O-])ccc1NC(=O)CCN1C(=O)C2C3CCC(C3)C2C1=O (centres undefined)	-12	56*	22	7	31	1
CCC(=O)N1CCc2cc(S(=O)(=O)CCC(=O)Nc3cccc(C)n3)ccc21	-2	56*	9	16	11	1
CN(C)c1ccc(N2CC(C)(C)C2=O)cc1	-3	-4	5	14	-2	-1
O=C(CN1CCN(Cc2ccccc2)CC1)Nc1ccc2c(c1)CCC2	1	74*	23	8	2	1
CCN(CC(=O)NCc1ccc(F)cc1)CC(=O)Nc1ccc(S(=O)(=O)N2CCCC2)cc1	-6	98*	9	15	0	0
Cc1ccc(CNC(=O)C2CCCN(c3nn4c(=O)cc(C)nc4s3)C2)cc1 (centres undefined)	2	-6	14	17	15	1
COCCCNC(=O)CC(NS(=O)(=O)c1ccc(Cl)cc1)c1ccc(OC)cc1 (centres undefined)	-7	2	12	31	1	0
COc1ccc(NC(=O)NC23CC4(C)CC(C)(CC(C)(C4)C2)C3)cc1OC	-11	45	16	11	28	1
Cc1ccc(C(=O)OCC(=O)Nc2sc3c(c2C#N)CCC3)cc1	-12	52*	23	4	-1	0
N#CC(c1ccc(F)cc1)c1ccc(C(=O)c2ccc(F)cc2)cc1 (centres undefined)	-1	47	16	9	1	0
COc1ccc(OC)c(-c2cc(C(=O)Nc3ccc(F)cc3F)no2)c1	-5	1	4	7	2	0
Cc1cc(Cl)c(OCCOCCN2CCCC(C)C2)c(Br)c1 (centres undefined)	4	99*	8	16	2	1
Cc1ccnc(SCC(=O)n2c3c(c4ccccc42)CC(C)CC3)n1 (centres undefined)	1	-2	14	66	8	1
O=C(CN1C(=O)c2ccccc2C1=O)Nc1cccc(S(=O)(=O)Nc2ccccc2Cl)c1	-5	22	11	4	1	0
COC(=O)c1sc(-c2ccc(Cl)cc2)cc1N	.	.	3	.	.	.
Cc1nc(C(=O)NNC(=O)c2ccc(Cl)cc2)c(C(F)(F)F)o1	.	.	7	.	.	.
CC(c1ccccc1)C(Cc1nc2ccccc2[nH]1)c1nc2ccccc2[nH]1 (centres undefined)	2	95*	9	12	0	1
Cc1ccc(NC(=O)CS(=O)CC(=O)N(C(C)C(=O)NC2CCCCC2)C(C)(C)C)cc1 (centres undefined)	-3	-4	10	9	1	0
